Measured values reported in ChEMBL document CHEMBL1126888, “Peptide alpha-keto ester, alpha-keto amide, and alpha-keto acid inhibitors of calpains and other cysteine proteases” (J Med Chem, 1993).

Experiments:
Calpain 1 = Calpain 1 (Homo sapiens, UniProt P07384); assay: Inhibitory activity of alpha-keto esters towards calpain 1 at pH 8.0.; format: protein-complex assay
How it was run: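 Calpain I purified from human erythrocytes; calpain II from rabbit muscle. Buffer: 25 mM Tris pH 8.0, 1 mM β-mercaptoethanol, 10 mM CaCl2, up to 5% DMSO. Substrate: Suc-Leu-Tyr-AMC at 1–3 mM, 70 nM final enzyme, started with enzyme. AMC fluorescence read at ex 380 / em 460 nm. Initial rates taken at 30–60 s at room temperature, with five or more inhibitor levels and two substrate levels. Ki from Dixon plots, triplicates.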

Cathepsin B = Cathepsin B (Bos taurus, UniProt P07688); assay: Inhibition of alpha-keto esters towards cathepsin B at pH 5.2
How it was run: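 Bovine cathepsin B in 20 mM sodium acetate pH 5.2, 0.5 mM dithiothreitol, 2% DMSO. Substrate Bz-Phe-Val-Arg-p-nitroanilide; p-nitroaniline release followed at 405 nm. Ki reported.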

Papain = target: T1, Papain (Carica papaya, UniProt P00784); assay: Inhibitory activity of alpha-ketoesters towards papain at pH 6.0
T1 sequence (P00784 whole entry): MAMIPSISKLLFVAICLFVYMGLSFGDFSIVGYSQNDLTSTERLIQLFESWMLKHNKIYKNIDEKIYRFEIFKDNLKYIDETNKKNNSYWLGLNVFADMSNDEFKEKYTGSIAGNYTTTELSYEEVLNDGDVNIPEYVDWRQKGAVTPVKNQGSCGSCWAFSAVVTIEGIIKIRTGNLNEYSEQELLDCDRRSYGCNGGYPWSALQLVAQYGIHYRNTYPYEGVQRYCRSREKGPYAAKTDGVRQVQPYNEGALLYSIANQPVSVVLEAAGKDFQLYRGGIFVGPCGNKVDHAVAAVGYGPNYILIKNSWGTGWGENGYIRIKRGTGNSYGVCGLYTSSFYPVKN
How it was run: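 Papain in 100 mM K3PO4, 1 mM EDTA, 2.5 mM cysteine, pH 6.0, 2% DMSO. Substrate Bz-Arg-p-nitroanilide; p-nitroaniline release read at 405 nm. Ki reported.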

Rattus norvegicus = organism: Rattus norvegicus; assay: Inhibitory potency against rat platelet membrane permeability at pH 7.35; format: functional
How it was run: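 Rat platelets from cardiac-puncture blood (citrate-EDTA), gel-filtered in HEPES-Tyrode's pH 7.35, at 10^7/mL. Preincubated 5 min at room temperature with inhibitor from DMSO stocks (2% DMSO), then given 1 μM A23187 plus 2 mM Ca for 5 min. Pellets run on SDS-PAGE and western blotted for spectrin. Densitometry of the 150/155-kDa breakdown doublet gives IC50.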

Sequence of Calpain 1 (P04632 whole entry): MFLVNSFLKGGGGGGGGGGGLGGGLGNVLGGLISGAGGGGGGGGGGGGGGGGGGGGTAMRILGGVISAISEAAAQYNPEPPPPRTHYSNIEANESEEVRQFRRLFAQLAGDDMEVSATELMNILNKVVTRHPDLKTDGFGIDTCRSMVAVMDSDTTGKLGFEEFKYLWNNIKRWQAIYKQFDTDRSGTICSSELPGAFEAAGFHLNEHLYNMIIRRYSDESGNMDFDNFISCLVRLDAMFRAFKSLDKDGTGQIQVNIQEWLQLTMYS
Sequence of Calpain 1 (P07384 whole entry): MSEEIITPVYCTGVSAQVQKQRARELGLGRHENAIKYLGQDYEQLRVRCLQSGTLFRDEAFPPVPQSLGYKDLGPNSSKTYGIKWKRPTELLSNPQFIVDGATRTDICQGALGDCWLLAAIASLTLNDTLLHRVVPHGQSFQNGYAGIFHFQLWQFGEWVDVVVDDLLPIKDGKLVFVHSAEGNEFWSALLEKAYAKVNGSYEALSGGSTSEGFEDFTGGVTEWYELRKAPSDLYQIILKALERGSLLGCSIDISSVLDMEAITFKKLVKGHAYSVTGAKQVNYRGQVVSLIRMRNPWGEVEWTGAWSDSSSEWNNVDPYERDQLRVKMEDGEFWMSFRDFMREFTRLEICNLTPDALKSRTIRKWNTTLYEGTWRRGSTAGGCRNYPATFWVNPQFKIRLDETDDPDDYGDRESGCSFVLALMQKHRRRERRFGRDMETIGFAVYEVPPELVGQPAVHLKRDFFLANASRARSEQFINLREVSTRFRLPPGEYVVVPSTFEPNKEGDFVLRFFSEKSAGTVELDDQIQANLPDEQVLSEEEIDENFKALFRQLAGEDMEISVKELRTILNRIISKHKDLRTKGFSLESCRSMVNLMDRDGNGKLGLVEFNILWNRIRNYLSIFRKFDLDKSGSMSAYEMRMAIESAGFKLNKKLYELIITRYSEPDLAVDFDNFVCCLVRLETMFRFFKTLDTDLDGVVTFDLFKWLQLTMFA

Row | Structure (SMILES) | Ki (Calpain 1) [µM] | Ki (Cathepsin B) [µM] | Ki (Papain) [µM] | IC50 (Rattus norvegicus) [µM]
1 | CC(C)CC(NC(=O)OCc1ccccc1)C(=O)NC(Cc1ccccc1)C(=O)C(N)=O (stereo unspecified) | 1 | 32 |  | 
2 | CCCCC(NC(=O)C(CC(C)C)NC(=O)OCc1ccccc1)C(=O)C(=O)OCC (stereo unspecified) | 7 | 20 | 190 | 150
3 | CCC(NC(=O)C(CC(C)C)NC(=O)OCc1ccccc1)C(=O)C(=O)N(CC)CC (stereo unspecified) |  | 270 |  | 
4 | CC(C)CC(NC(=O)OCc1ccccc1)C(=O)NC(Cc1ccccc1)C(=O)C(=O)NCc1ccccc1 (stereo unspecified) |  | 4.6 |  | > 300
5 | CCC(NC(=O)C(CC(C)C)NC(=O)OCc1ccccc1)C(=O)C(=O)NCc1ccccc1 (stereo unspecified) | 0.2 | 1.3 | 38 | 50
6 | CCCCCCCCNC(=O)C(=O)C(CC)NC(=O)C(CC(C)C)NC(=O)OCc1ccccc1 (stereo unspecified) | 0.32 | 2.6 |  | 200
7 | CCCCNC(=O)C(=O)C(CC)NC(=O)C(CC(C)C)NC(=O)OCc1ccccc1 (stereo unspecified) | 0.2 | 13 | 93 | 35
8 | CCOC(=O)C(=O)[C@H](CC)NC(=O)[C@H](CC(C)C)NC(=O)[C@H](CC(C)C)NS(=O)(=O)c1ccc2ccccc2c1 | 16 | 25 |  | 100
9 | CCCNC(=O)C(=O)C(CC)NC(=O)C(CC(C)C)NC(=O)OCc1ccccc1 (stereo unspecified) |  | 8 |  | 70
10 | CC(C)CC(NC(=O)OCc1ccccc1)C(=O)NC(Cc1ccccc1)C(=O)C(=O)OCc1ccccc1 (stereo unspecified) | 3.4 | 45 | 45 | 
11 | CCCCOC(=O)C(=O)C(CC)NC(=O)C(CC(C)C)NC(=O)OCc1ccccc1 (stereo unspecified) | 1.8 | 4 | 10 | 28
12 | CCC(NC(=O)C(CC(C)C)NC(=O)OCc1ccccc1)C(=O)C(=O)NCCCc1ccccc1 (stereo unspecified) | 0.8 | 0.2 |  | 100
13 | CCC(NC(=O)C(CC(C)C)NC(=O)OCc1ccccc1)C(=O)C(=O)OC (stereo unspecified) |  | 17 |  | 280
14 | CCNC(=O)C(=O)C(CC)NC(=O)C(CC(C)C)NC(=O)OCc1ccccc1 (stereo unspecified) | 0.25 | 2.4 | 93 | 100
15 | CCC(NC(=O)C(CC(C)C)NC(=O)OCc1ccccc1)C(=O)C(=O)NCC(c1ccccc1)c1ccccc1 (stereo unspecified) | 0.16 | 3 |  | 
16 | CCOC(=O)C(=O)C(CC)NC(=O)C(CC(C)C)NS(=O)(=O)c1ccc2ccccc2c1 (stereo unspecified) |  | 19 |  | 
17 | CCOC(=O)C(=O)[C@H](Cc1ccccc1)NC(=O)[C@H](CC(C)C)NC(=O)[C@H](CC(C)C)NC(=O)OCc1ccccc1 | 1.4 | 42 | 15 | 
18 | CCC(NC(=O)C(CC(C)C)NC(=O)OCc1ccccc1)C(=O)C(=O)OCc1ccccc1 (stereo unspecified) | 9.5 | 4 | 40 | 100
19 | CCCNC(=O)C(=O)C(Cc1ccccc1)NC(=O)C(CC(C)C)NC(=O)OCc1ccccc1 (stereo unspecified) | 15 | 3 |  | 31
20 | CCCCCCCCCCNC(=O)C(=O)C(CC)NC(=O)C(CC(C)C)NC(=O)OCc1ccccc1 (stereo unspecified) |  | 5 |  | 
21 | CCC(NC(=O)C(CC(C)C)NC(=O)OCc1ccccc1)C(=O)C(=O)N(Cc1ccccc1)Cc1ccccc1 (stereo unspecified) | > 5 | 31 |  | 
22 | CCOC(=O)C(=O)C(CC)NC(=O)C(CC(C)C)NC(=O)OCC(C)C (stereo unspecified) |  | 0.4 |  | > 300
23 | CCC(NC(=O)C(CC(C)C)NC(=O)OCc1ccccc1)C(=O)C(=O)NCC(C)c1ccccc1 (stereo unspecified) | 0.32 |  |  | 27
24 | COC(=O)C(=O)C(Cc1ccccc1)NC(=O)C(CC(C)C)NC(=O)OCc1ccccc1 (stereo unspecified) |  | > 100 |  | 

Row | Structure (SMILES) | Ki (Calpain 1) [µM] | Ki (Cathepsin B) [µM] | Ki (Papain) [µM] | IC50 (Rattus norvegicus) [µM]
25 | CCC(=O)C(=O)[C@H](CC)NC(=O)[C@H](CC(C)C)NC(=O)[C@H](CC(C)C)NC(=O)OCc1ccccc1 | 1.8 | 22 |  | 40
26 | CCCC(NC(=O)C(CC(C)C)NC(=O)OCc1ccccc1)C(=O)C(=O)NCC (stereo unspecified) | 0.21 | 3.3 |  | 40
27 | CCOC(=O)C(=O)C(CC)NC(=O)C(CC(C)C)NC(=O)CCCCc1ccccc1 (stereo unspecified) |  | 7.5 |  | 
28 | CCN(CC)C(=O)C(=O)C(Cc1ccccc1)NC(=O)C(CC(C)C)NC(=O)OCc1ccccc1 (stereo unspecified) | 76 |  |  | 
29 | CCOC(=O)C(=O)[C@H](CC)NC(=O)[C@H](CC(C)C)NC(=O)[C@H](CC(C)C)NS(=O)(=O)c1ccc(C)cc1 | 33 | 69 |  | 30
30 | CCOC(=O)C(=O)C(CCSC)NC(=O)C(CC(C)C)NC(=O)OCc1ccccc1 (stereo unspecified) | 1 | 55 | 140 | 
31 | CCC(NC(=O)C(CC(C)C)NC(=O)OCc1ccccc1)C(=O)C(=O)N(CC)Cc1ccccc1 (stereo unspecified) |  | > 400 |  | 
32 | CCCC(NC(=O)C(CC(C)C)NC(=O)OCc1ccccc1)C(=O)C(N)=O (stereo unspecified) | 0.069 |  |  | 
33 | CCOC(=O)C(=O)[C@H](CC)NC(=O)[C@H](CC(C)C)NC(=O)[C@H](CC(C)C)NC(=O)c1ccc2ccccc2c1 | 1.3 |  |  | 78
34 | CCCCCCCNC(=O)C(=O)C(CC)NC(=O)C(CC(C)C)NC(=O)OCc1ccccc1 (stereo unspecified) | 0.096 | 14 |  | 
35 | CCOC(=O)C(=O)C(CC)NC(=O)C(CC(C)C)NC(=O)C(c1ccccc1)c1ccccc1 (stereo unspecified) | 0.1 |  |  | > 100
36 | CCOC(=O)C(=O)C(Cc1ccc(Cl)cc1)NC(=O)C(CC(C)C)NC(=O)OCc1ccccc1 (stereo unspecified) | < 4 | 50 | 150 | 
37 | CCOC(=O)C(=O)C(CC)NC(=O)C(CC(C)C)NC(=O)CCc1ccccc1 (stereo unspecified) | 40 | 23 |  | 20
38 | CCCCOC(=O)C(=O)C(Cc1ccccc1)NC(=O)C(CC(C)C)NC(=O)OCc1ccccc1 (stereo unspecified) | 5 | 15 | 15 | 
39 | CCOC(=O)C(=O)C(CC)NC(=O)C(CC(C)C)NC(=O)C(CC)Oc1ccccc1 (stereo unspecified) | 20 | 14 |  | 22
40 | CCOC(=O)C(=O)C(CC)NC(=O)C(CC(C)C)NC(=O)CCC(C)Cc1ccccc1 (stereo unspecified) |  | 24 |  | 
41 | CCOC(=O)C(=O)C(CC)NC(=O)C(CC(C)C)NC(=O)CCCc1ccccc1 (stereo unspecified) |  | 23 |  | 20
42 | CCCCNC(=O)C(=O)C(Cc1ccccc1)NC(=O)C(CC(C)C)NC(=O)OCc1ccccc1 (stereo unspecified) | 0.5 | 3 |  | 38
43 | CCCCCCCCCNC(=O)C(=O)C(CC)NC(=O)C(CC(C)C)NC(=O)OCc1ccccc1 (stereo unspecified) | 0.12 | 150 |  | 
44 | CCC(NC(=O)C(CC(C)C)NC(=O)OCc1ccccc1)C(=O)C(=O)NCC1CCCCC1 (stereo unspecified) | 0.68 |  |  | 66
45 | CCC(NC(=O)C(CC(C)C)NC(=O)OCc1ccccc1)C(=O)C(=O)NCC(C)C (stereo unspecified) | 4 | 4 |  | 28
46 | CCC(C)NC(=O)C(=O)C(CC)NC(=O)C(CC(C)C)NC(=O)OCc1ccccc1 (stereo unspecified) | 2 | 0.5 |  | 
47 | CCC(NC(=O)C(CC(C)C)NC(=O)OCc1ccccc1)C(=O)C(=O)NCCCCc1ccccc1 (stereo unspecified) | 0.32 | 1.2 |  | 
48 | CC(C)CNC(=O)C(=O)C(Cc1ccccc1)NC(=O)C(CC(C)C)NC(=O)OCc1ccccc1 (stereo unspecified) | 0.08 | 4 |  | 22
